Reference: ChEMBL document CHEMBL4364341, “Radiosensitization of Head and Neck Squamous Cell Carcinoma (HNSCC) by a Podophyllotoxin” (ACS Med Chem Lett, 2019)
Active and inactive are the calls of the source. The rule behind the calls is not given here.

Assays:
FaDu [1] = assay: Induction of cell cycle arrest in human FADU cells assessed as decrease in cyclin B1 at 0.5 uM incubated for 48 hrs by immunoblot analysis; assay type: functional, cell-based
Procedure, shortened: (§1)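 FaDu cells received compound at 0.5 μM, 5 Gy IR, or both. After 48 h, lysates were immunoblotted for NRF2, cyclin B1, CDK1, Bax and Bcl-2. Membranes were then stripped and reprobed for β-actin as the loading control.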

FaDu [2] = assay: Synergistic induction of apoptosis in human FADU cells assessed as increase in caspase at 0.5 uM followed by irradiation with 5 Gy IR incubated for 48 hrs by luminescence based analysis; assay type: functional, cell-based
FaDu [3] = assay: Synergistic induction of cell cycle arrest in human FADU cells assessed as decrease in accumulation at S phase at 0.5 uM followed irradiation with 5Gy IR incubated for 24 hrs by propidium iodide staining based flow cytometry; assay type: functional
Procedure, shortened: (§2)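 FaDu or SCC-25 cells, untreated, given 5 Gy IR, drug, or drug plus 5 Gy. Cell-cycle distribution by propidium iodide staining and flow cytometry at 6 h and 24 h after treatment. G0/G1, S and G2/M fractions compared with control by t test.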

FaDu [4] = assay: Selectivity ratio of IC50 for antiproliferative activity against human FADU cells assessed as reduction in colony formation unit to IC50 for antiproliferative activity against human FADU cells assessed as reduction in colony formation unit followed by irradiation with 5 Gy IR; assay type: functional
SCC-25 [5] = assay: Synergistic induction of apoptosis in human SCC25 cells assessed as increase in caspase at 0.5 uM followed by irradiation with 5 Gy IR incubated for 48 hrs by luminescence based analysis; assay type: functional, cell-based
FaDu [6] = assay: Synergistic antiproliferative activity against human FADU cells assessed as fractional inhibition at 0.005 uM preincubated for 1 hr followed by irradiation with 2.5 Gy IR and measured after 6 days by MTT assay (reference value: 0.131); assay type: functional
Procedure, shortened: (§3)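 FaDu or SCC-25 cells were grown in DMEM with 10% FBS at 37 °C and 5% CO2. They were seeded at 1000 cells/well in 96-well plates for 24 h, then dosed with compound (fresh DMSO stock diluted in medium) or vehicle. After 1 h, X-rays were given with a sliding 5 mm lead shield, so one plate held 0, 2.5, 5 and 10 Gy columns. After 6 days, MTT (0.5 mg/mL, 45 min) was added, then DMSO, and A570 was read. Values were normalised to the unirradiated vehicle control. Fractional inhibition = 1 − surviving fraction.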

SCC-25 [7] = assay: Synergistic antiproliferative activity against human SCC25 cells assessed as combination index at 5 uM preincubated for 1 hr followed by irradiation with 2.5 Gy IR and measured after 6 days by MTT assay; assay type: functional
Procedure, shortened: (§4)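 SCC-25 cells grown in DMEM with 10% FBS at 37 °C, 5% CO2, seeded 1000 cells/well in 96-well plates and left 24 h. Drug in DMSO, diluted in complete medium, added 1 h before X-irradiation. A movable 5 mm lead shield gave 0, 2.5, 5 or 10 Gy on one plate. After 6 days, MTT readout at 570 nm. Combination index by Chou–Talalay from viability data.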

FaDu [8] = assay: Antiproliferative activity against human FADU cells assessed as fractional inhibition at 0.5 uM after 6 days in absence of irradiation by MTT assay; assay type: functional; procedure, shortened: as §3
FaDu [9] = assay: Synergistic antiproliferative activity against human FADU cells assessed as combination index at 0.05 uM preincubated for 1 hr followed by irradiation with 10 Gy IR and measured after 6 days by MTT assay; assay type: functional
Procedure, shortened: (§5)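 Combination index was calculated by the Chou–Talalay median-effect method from the 6-day MTT viability data of the single-plate compound/X-ray (2.5, 5, 10 Gy) design. CI < 1 denotes synergy, CI = 1 additivity and CI > 1 antagonism.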

FaDu [10] = assay: Synergistic antiproliferative activity against human FADU cells assessed as combination index at 0.005 uM preincubated for 1 hr followed by irradiation with 2.5 Gy IR and measured after 6 days by MTT assay; assay type: functional; procedure, shortened: as §5
SCC-25 [11] = assay: Synergistic antiproliferative activity against human SCC25 cells assessed as combination index at 0.005 uM preincubated for 1 hr followed by irradiation with 5 Gy IR and measured after 6 days by MTT assay; assay type: functional; procedure, shortened: as §4
FaDu [12] = assay: Induction of apoptosis in human FADU cells assessed as increase in Bax at 0.5 uM followed by irradiation with 5 Gy IR incubated for 48 hrs by immunoblot analysis; assay type: functional, cell-based; procedure, shortened: as §1
FaDu [13] = assay: Synergistic antiproliferative activity against human FADU cells assessed as combination index at 5 uM preincubated for 1 hr followed by irradiation with 10 Gy IR and measured after 6 days by MTT assay; assay type: functional; procedure, shortened: as §5
FaDu [14] = assay: Synergistic antiproliferative activity against human FADU cells assessed as combination index at 0.5 uM preincubated for 1 hr followed by irradiation with 2.5 Gy IR and measured after 6 days by MTT assay; assay type: functional; procedure, shortened: as §5
SCC-25 [15] = assay: Synergistic antiproliferative activity against human SCC25 cells assessed as combination index at 0.5 uM preincubated for 1 hr followed by irradiation with 10 Gy IR and measured after 6 days by MTT assay; assay type: functional; procedure, shortened: as §4
FaDu [16] = assay: Induction of cell cycle arrest in human FADU cells assessed as decrease in CDK1 at 0.5 uM incubated for 48 hrs by immunoblot analysis; assay type: functional, cell-based; procedure, shortened: as §1
FaDu [17] = assay: Synergistic antiproliferative activity against human FADU cells assessed as fractional inhibition at 0.05 uM preincubated for 1 hr followed by irradiation with 5 Gy IR and measured after 6 days by MTT assay (reference value: 0.097); assay type: functional; procedure, shortened: as §3
SCC-25 [18] = assay: Synergistic antiproliferative activity against human SCC25 cells assessed as combination index at 0.5 uM preincubated for 1 hr followed by irradiation with 5 Gy IR and measured after 6 days by MTT assay; assay type: functional; procedure, shortened: as §4
FaDu [19] = assay: Synergistic antiproliferative activity against human FADU cells assessed as combination index at 0.5 uM preincubated for 1 hr followed by irradiation with 5 Gy IR and measured after 6 days by MTT assay; assay type: functional; procedure, shortened: as §5
SCC-25 [20] = assay: Synergistic antiproliferative activity against human SCC25 cells assessed as fractional inhibition at 0.05 uM preincubated for 1 hr followed by irradiation with 10 Gy IR and measured after 6 days by MTT assay (reference value: 0.347); assay type: functional
Procedure, shortened: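 SCC-25 cells seeded 1000/well in 96-well plates in DMEM/10% FBS and left 24 h. Drug or vehicle added, then after 1 h X-irradiated to 2.5, 5 or 10 Gy on one plate using a shifted lead shield. Plates incubated 6 days, then MTT (0.5 mg/mL, 45 min), DMSO solubilisation, absorbance at 570 nm. Fractional inhibition = 1 − fraction of surviving cells.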

FaDu [21] = assay: Synergistic antiproliferative activity against human FADU cells assessed as fractional inhibition at 0.05 uM preincubated for 1 hr followed by irradiation with 10 Gy IR and measured after 6 days by MTT assay (reference value: 0.388); assay type: functional; procedure, shortened: as §3
SCC-25 [22] = assay: Synergistic antiproliferative activity against human SCC25 cells assessed as combination index at 0.005 uM preincubated for 1 hr followed by irradiation with 10 Gy IR and measured after 6 days by MTT assay; assay type: functional; procedure, shortened: as §5
SCC-25 [23] = assay: Synergistic induction of cell cycle arrest in human SCC25 cells assessed as increase in accumulation at G2/M phase at 0.5 uM followed irradiation with 5Gy IR incubated for 24 hrs by propidium iodide staining based flow cytometry; assay type: functional; procedure, shortened: as §2

## COc1ccc2c(c1)N(CCO)C1=C(C(=O)OC1)C2c1ccccc1 (stereo not drawn)
FaDu [1]
  Activity: Active
FaDu [2]
  Activity: Active
FaDu [3]
  Activity: Active
FaDu [4]
  Ratio IC50: 13
SCC-25 [5]
  Activity: Active
FaDu [6]
  fractional inhibitory concentration index (FICI): 0.236
SCC-25 [7]
  CI: 1.244
FaDu [8]
  fractional inhibitory concentration index (FICI): 0.264
FaDu [9]
  CI: 0.572
FaDu [10]
  CI: 0.406
SCC-25 [11]
  CI: 0.801
FaDu [12]
  Activity: Active
FaDu [13]
  CI: 0.314
FaDu [14]
  CI: 0.377
SCC-25 [15]
  CI: 0.663
FaDu [16]
  Activity: Active
FaDu [17]
  fractional inhibitory concentration index (FICI): 0.239
SCC-25 [18]
  CI: 0.395
FaDu [19]
  CI: 0.603
SCC-25 [20]
  fractional inhibitory concentration index (FICI): 0.379
FaDu [21]
  fractional inhibitory concentration index (FICI): 0.452
SCC-25 [22]
  CI: 1.021
SCC-25 [23]
  fold change (FC): 2
